Experimental data published in ChEMBL document CHEMBL1154186, “Synthesis, kinase inhibitory potencies, and in vitro antiproliferative evaluation of new Pim kinase inhibitors” (J Med Chem, 2009).

How the values were obtained:
[1] = tested on: ERK2 (Mus musculus); assay: Inhibition of ERK2 assessed as residual enzyme activity at 10 uM relative to untreated control
[2] = target: T1, MAP kinase-activated protein kinase 5 (Homo sapiens) (UniProt Q8IW41); assay: Inhibition of PRAK assessed as residual enzyme activity at 10 uM relative to untreated control
T1 sequence (whole entry): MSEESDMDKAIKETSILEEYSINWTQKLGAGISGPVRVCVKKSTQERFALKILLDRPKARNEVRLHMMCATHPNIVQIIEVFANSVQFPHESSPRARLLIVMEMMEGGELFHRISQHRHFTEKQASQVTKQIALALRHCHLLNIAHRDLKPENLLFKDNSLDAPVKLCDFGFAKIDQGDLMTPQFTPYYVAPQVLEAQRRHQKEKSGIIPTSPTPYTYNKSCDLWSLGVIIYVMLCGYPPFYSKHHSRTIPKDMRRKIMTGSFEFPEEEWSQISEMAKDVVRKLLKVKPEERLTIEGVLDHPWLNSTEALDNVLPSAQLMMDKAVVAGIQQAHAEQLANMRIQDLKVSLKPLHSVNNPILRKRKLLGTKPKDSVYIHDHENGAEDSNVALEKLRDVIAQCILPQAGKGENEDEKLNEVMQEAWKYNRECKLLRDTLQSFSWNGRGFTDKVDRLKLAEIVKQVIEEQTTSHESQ

[3] = target: Tyrosine-protein kinase CSK (Homo sapiens) (UniProt P41240); assay: Inhibition of CSK assessed as residual enzyme activity at 10 uM relative to untreated control
Tyrosine-protein kinase CSK (Homo sapiens), sequence (P41240 2-450 limits assumed): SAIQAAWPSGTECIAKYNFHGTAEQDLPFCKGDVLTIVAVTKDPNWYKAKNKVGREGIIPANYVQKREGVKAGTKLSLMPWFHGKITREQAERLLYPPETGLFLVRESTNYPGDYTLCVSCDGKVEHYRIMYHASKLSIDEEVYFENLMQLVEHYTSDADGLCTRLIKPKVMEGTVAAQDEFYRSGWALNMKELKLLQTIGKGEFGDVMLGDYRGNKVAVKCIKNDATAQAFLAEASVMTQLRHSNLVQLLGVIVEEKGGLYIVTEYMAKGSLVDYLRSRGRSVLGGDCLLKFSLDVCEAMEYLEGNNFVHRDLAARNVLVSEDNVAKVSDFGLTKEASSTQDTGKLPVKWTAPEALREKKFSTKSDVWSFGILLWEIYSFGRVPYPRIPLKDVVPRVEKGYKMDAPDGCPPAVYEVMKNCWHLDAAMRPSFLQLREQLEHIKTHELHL
How it was run: (§1)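 Kinases of human origin, except CK1δ, which is rat. Run in 50 mM Tris/HCl pH 7.5, 0.1 mM EGTA, 0.1% 2-mercaptoethanol and 10 mM Mg acetate, with [γ-33P]ATP at 20 µM, 30 min at 21 °C. Acid-stopped and captured on P81 filters. Compound tested at 10 µM; residual % of uninhibited control, duplicate determinations.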

[4] = target: T2, Mitogen-activated protein kinase 13 (Homo sapiens) (UniProt O15264); assay: Inhibition of p38delta assessed as residual enzyme activity at 10 uM relative to untreated control
T2 sequence (whole entry): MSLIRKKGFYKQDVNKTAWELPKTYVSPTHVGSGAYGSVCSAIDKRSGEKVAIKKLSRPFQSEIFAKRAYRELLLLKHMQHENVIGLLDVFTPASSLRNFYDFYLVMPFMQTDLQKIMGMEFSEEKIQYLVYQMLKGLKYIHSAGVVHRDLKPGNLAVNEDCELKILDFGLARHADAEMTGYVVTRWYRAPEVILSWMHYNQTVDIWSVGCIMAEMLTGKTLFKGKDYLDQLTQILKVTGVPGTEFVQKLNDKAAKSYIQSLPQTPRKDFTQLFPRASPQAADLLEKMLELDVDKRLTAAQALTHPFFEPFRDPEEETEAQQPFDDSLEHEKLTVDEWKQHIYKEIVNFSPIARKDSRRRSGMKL
How it was run: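 p38γ and p38δ MAPK run at 5 µM [γ-33P]ATP, and p38α at 50 µM, each with 10 mM Mg acetate. Buffer 50 mM Tris/HCl pH 7.5, 0.1 mM EGTA, 0.1% 2-mercaptoethanol. 10 µM compound, 30 min at 21 °C. P81 filter capture. Residual activity relative to control, duplicates.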

[5] = target: Homeodomain-interacting protein kinase 2 (Homo sapiens) (UniProt Q9H2X6); assay: Inhibition of HIPK2 assessed as residual enzyme activity at 10 uM relative to untreated control
Homeodomain-interacting protein kinase 2 (Homo sapiens), sequence (Q9H2X6 whole entry, looked up): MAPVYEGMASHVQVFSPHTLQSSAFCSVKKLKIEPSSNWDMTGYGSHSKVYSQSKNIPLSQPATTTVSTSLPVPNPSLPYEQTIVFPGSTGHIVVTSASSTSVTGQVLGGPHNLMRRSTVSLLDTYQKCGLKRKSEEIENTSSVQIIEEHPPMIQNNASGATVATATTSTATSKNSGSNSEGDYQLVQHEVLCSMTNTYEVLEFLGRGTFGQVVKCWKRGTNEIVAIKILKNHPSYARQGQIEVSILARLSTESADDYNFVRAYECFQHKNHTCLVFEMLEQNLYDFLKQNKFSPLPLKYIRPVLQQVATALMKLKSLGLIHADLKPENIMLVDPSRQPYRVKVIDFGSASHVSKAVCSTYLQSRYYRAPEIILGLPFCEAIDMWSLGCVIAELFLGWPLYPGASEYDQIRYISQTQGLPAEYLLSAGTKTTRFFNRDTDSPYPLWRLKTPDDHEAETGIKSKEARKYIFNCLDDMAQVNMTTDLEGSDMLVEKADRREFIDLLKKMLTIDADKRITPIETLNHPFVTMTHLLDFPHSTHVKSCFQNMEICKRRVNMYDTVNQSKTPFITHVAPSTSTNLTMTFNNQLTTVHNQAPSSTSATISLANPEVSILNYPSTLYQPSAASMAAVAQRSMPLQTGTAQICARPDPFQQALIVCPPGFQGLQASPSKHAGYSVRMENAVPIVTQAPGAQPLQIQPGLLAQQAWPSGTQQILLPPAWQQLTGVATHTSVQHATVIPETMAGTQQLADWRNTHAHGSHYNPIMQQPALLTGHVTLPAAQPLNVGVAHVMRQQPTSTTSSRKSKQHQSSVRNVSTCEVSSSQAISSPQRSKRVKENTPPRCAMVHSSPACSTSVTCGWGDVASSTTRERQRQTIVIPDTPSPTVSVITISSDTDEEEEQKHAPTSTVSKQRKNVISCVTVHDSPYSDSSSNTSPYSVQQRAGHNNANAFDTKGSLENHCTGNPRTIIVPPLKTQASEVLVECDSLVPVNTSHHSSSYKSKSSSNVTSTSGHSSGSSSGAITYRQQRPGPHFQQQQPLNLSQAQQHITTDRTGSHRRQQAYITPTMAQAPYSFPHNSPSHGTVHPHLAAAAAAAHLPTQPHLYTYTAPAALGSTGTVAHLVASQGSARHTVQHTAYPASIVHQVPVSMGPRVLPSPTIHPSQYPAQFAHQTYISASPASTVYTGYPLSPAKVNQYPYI
How it was run: (§2)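 Radiometric filter-binding assay at 21 °C for 30 min. Mix: 50 mM Tris/HCl pH 7.5, 0.1 mM EGTA, 0.1% 2-mercaptoethanol, 10 mM Mg acetate and [γ-33P]ATP (800 cpm/pmol) at 5 µM. Stopped with orthophosphoric acid and spotted on P81. Compound at 10 µM; activity given as % remaining versus no-inhibitor control, duplicates. Kinases human full-length unless noted.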

[6] = target: Ribosomal protein S6 kinase beta-1 (Homo sapiens) (UniProt P23443); assay: Inhibition of S6K1 assessed as residual enzyme activity at 10 uM relative to untreated control
Ribosomal protein S6 kinase beta-1 (Homo sapiens), sequence (P23443 whole entry, looked up): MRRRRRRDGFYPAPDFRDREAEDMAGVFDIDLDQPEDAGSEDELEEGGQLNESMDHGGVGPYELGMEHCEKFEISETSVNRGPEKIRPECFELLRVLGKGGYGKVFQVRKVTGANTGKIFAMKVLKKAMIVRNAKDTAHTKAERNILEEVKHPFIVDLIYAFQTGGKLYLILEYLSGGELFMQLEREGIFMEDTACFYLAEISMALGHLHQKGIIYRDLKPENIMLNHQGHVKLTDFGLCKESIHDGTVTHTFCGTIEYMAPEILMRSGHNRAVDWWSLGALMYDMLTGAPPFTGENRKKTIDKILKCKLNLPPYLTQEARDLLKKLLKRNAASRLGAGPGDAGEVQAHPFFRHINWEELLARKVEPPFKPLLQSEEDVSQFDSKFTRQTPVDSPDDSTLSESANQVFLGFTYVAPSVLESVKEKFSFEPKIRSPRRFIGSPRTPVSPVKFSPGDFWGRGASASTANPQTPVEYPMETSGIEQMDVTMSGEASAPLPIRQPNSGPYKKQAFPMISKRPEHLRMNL
How it was run: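 Buffer Tris/HCl pH 7.5, EGTA and 2-mercaptoethanol. 30 min at 21 °C, compound at 10 µM. P81 filter read-out. Residual activity versus control, duplicates.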

[7] = Inhibition of CK2 assessed as residual enzyme activity at 10 uM relative to untreated control
How it was run: as §2

[8] = Inhibition of AMPK assessed as residual enzyme activity at 10 uM relative to untreated control
How it was run: (§3)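 Assayed with [γ-33P]ATP at 50 µM and 10 mM Mg acetate in 50 mM Tris/HCl pH 7.5, 0.1 mM EGTA, 0.1% 2-mercaptoethanol, 30 min, 21 °C. Phosphoric acid stop, P81 filter capture. ERK2 and Lck are mouse; AMPK is rat. 10 µM compound; % activity remaining relative to control without inhibitor, duplicates.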

[9] = tested on: ROCK2 (Rattus norvegicus); assay: Inhibition of ROCK2 assessed as residual enzyme activity at 10 uM relative to untreated control
[10] = target: T3, Serine/threonine-protein kinase BRSK2 (Homo sapiens) (UniProt Q8IWQ3); assay: Inhibition of BRSK2 assessed as residual enzyme activity at 10 uM relative to untreated control
T3 sequence (whole entry): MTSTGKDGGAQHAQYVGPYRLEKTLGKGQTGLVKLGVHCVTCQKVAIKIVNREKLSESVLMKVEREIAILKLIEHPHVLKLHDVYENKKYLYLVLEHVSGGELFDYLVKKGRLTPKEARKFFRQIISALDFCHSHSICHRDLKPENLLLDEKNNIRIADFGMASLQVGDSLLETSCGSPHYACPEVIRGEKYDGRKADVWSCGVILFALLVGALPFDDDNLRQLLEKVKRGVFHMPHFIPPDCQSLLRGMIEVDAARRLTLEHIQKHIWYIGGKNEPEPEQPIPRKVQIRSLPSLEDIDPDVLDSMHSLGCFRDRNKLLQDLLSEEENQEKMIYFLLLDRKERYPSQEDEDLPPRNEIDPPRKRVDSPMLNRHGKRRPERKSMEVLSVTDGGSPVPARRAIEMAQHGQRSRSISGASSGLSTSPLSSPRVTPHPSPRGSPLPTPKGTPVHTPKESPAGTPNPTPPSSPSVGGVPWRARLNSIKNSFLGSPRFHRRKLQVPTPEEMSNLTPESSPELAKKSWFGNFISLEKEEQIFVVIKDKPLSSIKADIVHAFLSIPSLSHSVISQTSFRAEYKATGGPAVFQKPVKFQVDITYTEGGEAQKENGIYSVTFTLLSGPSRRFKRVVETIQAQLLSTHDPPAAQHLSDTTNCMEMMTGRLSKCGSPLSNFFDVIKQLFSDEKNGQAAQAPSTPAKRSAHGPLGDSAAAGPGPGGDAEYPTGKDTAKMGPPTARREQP
How it was run: as §3

[11] = target: Serine/threonine-protein kinase PAK 6 (Homo sapiens) (UniProt Q9NQU5); assay: Inhibition of PAK6 assessed as residual enzyme activity at 10 uM relative to untreated control
Serine/threonine-protein kinase PAK 6 (Homo sapiens), sequence (Q9NQU5 whole entry, looked up): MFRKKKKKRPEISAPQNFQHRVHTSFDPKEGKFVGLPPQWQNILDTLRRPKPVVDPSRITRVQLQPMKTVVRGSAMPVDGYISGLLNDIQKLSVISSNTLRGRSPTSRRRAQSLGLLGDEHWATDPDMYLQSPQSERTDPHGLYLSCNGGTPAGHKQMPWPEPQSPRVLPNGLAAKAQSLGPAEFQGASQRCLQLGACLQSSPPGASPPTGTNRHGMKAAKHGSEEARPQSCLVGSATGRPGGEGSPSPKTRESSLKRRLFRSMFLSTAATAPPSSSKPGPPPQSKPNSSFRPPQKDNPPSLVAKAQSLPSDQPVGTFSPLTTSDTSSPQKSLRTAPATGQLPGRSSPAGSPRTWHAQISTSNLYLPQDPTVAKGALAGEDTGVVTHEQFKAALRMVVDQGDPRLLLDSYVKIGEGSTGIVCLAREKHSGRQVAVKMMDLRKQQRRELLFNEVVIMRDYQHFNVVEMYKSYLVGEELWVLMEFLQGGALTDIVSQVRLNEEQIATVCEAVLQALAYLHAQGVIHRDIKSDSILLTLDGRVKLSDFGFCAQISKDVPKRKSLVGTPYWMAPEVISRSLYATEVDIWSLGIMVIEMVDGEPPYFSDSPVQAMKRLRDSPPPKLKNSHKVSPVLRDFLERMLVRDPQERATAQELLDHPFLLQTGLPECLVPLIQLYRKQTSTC
How it was run: as §1

Activity [1] | Activity [2] | Activity [3] | Activity [4] | Activity [5] | Activity [6] | Activity [7] | Activity [8] | Activity [9] | Activity [10] | Activity [11] | SMILES
94% | 97% | 98% | 78% | 59% | 89% | 91% | 80% | 86% | 58% | 92% | c1ccc2c(c1)[nH]c1c2ccc2cc[nH]c21
100% | 114% | 72% | 89% | 72% | 87% | 96% | 79% | 89% | 76% | 91% | c1ccc2c(c1)[nH]c1c3cc[nH]c3ccc21
94% | 114% | 87% | 83% | 95% | 82% | 98% | 85% | 86% | 101% | 99% | O=Cc1c[nH]c2ccc3c4ccccc4[nH]c3c12
– | 72% | 74% | – | – | – | 62% | 59% | – | 22% | 94% | O=Cc1c[nH]c2c1ccc1c3ccccc3[nH]c12
